The values that follow come from article PMC5850608 (Molecular Biology and Evolution, 2017).

The target in one experiment is T1, EsemOR3 (Eriocrania semipurpurella, UniProt A0A2H4NT95).
T1 sequence (A0A2H4NT95 1-441): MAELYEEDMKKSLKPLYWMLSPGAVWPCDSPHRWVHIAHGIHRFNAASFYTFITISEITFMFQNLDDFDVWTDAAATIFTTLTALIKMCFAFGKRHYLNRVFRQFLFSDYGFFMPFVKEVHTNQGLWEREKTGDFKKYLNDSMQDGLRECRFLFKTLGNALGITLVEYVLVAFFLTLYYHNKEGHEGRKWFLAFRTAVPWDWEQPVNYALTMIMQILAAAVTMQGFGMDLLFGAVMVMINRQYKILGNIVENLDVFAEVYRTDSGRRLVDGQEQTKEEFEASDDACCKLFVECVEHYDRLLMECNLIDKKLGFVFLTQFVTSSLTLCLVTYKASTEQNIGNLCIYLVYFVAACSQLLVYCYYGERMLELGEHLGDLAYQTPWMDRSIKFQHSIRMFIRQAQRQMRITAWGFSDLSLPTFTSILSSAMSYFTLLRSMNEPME
T1 sequence (A0A2H4NT96 1-482 partner): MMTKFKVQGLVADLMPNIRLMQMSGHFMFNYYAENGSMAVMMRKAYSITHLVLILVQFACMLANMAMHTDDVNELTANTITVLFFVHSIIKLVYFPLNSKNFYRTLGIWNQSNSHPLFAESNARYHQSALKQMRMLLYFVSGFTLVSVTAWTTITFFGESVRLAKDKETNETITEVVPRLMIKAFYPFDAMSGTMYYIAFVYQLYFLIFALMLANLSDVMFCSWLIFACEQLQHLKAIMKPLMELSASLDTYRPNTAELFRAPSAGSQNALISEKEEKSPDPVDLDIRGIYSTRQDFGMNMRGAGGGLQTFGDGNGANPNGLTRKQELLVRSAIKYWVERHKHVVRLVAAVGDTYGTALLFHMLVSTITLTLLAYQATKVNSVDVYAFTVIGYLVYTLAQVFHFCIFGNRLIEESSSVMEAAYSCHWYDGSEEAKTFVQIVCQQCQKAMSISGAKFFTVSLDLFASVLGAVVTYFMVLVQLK
The experiment in a line: Fluorescent calcium assay, HEK293 cells expressing EsemOrco and EsemOR3. In kind it is cell-based. The following applies: for Response of EsemOR3-expressing cells in screening: compounds screened at 30 µM. An outline of the steps: (§1)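 Inducible TREx HEK293 cells stably carry Myc-tagged Orco plus V5-tagged receptor; non-induced wells serve as control. Cells loaded 30 min RT with 1 µM Fluo4-AM, 0.2% pluronic, in DPBS (Ca2+, Mg2+, 1 mM probenecid, pH 7.1); fluorescence read 1 min after ligand. Screen at 30 µM; dose–response from 150 µM, 1/2 dilutions; Orco agonist 50 µM; 0.5% DMSO vehicle. Triplicate wells, three experiments; EC50 (95% CI) by nonlinear fit.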

The next experiment has as its target T2, EsemOR5 (Eriocrania semipurpurella, UniProt A0A2H4NTA6).
T2 sequence (A0A2H4NTA6 1-419): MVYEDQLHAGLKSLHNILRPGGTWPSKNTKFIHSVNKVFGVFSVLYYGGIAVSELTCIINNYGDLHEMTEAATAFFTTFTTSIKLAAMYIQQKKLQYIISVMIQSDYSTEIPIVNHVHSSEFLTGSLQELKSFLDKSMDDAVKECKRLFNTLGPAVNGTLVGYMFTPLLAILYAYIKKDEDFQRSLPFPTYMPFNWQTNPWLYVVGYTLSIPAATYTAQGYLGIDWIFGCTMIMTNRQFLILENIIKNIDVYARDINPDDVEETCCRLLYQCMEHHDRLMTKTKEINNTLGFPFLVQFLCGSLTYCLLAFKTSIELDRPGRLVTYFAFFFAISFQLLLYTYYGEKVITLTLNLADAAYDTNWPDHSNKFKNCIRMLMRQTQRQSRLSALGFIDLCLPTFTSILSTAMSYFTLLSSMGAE
T2 sequence (A0A2H4NT96 1-482 partner): T1 sequence (A0A2H4NT96 1-482 partner)
The experiment in a line: Fluorescent calcium assay, HEK293 cells expressing EsemOrco and EsemOR5. It is filed as cell-based. Particulars: for Response of EsemOR5-expressing cells in screening: compounds screened at 30 µM. The procedure, abridged:
as §1

A further experiment has as its system E. semipurpurella males. Particulars: cited from earlier work; for Attraction of E. semipurpurella: sex pheromone components, males but not females, ref Larsson etal. 2002; for Effect on male sex pheromone attraction: ref Kozlov etal. 1996.
A further experiment relates to E. sangii. The following applies: ref Kozlov etal. 1996; cited from earlier work.
The subject of a further experiment is EsemOR6. As to the kind of experiment: Fluorescent calcium assay, HEK293 cells expressing EsemOrco and EsemOR6. In kind it is cell-based, Eriocrania semipurpurella. Particulars: EsemOrco + EsemOR6 cell line, 50 μM, induced cells. An outline of the steps:
as §1

Another experiment has as its system EsemOR4. As to the kind of experiment: Fluorescent calcium assay, HEK293 cells expressing EsemOrco and EsemOR4. In kind it is cell-based, Eriocrania semipurpurella. Particulars: EsemOrco + EsemOR4 cell line, 50 μM, induced cells. The procedure, abridged:
as §1

The target of the next experiment is T3, EsemOR1 (Eriocrania semipurpurella, UniProt A0A2H4NTA3).
T3 sequence (A0A2H4NTA3 1-412): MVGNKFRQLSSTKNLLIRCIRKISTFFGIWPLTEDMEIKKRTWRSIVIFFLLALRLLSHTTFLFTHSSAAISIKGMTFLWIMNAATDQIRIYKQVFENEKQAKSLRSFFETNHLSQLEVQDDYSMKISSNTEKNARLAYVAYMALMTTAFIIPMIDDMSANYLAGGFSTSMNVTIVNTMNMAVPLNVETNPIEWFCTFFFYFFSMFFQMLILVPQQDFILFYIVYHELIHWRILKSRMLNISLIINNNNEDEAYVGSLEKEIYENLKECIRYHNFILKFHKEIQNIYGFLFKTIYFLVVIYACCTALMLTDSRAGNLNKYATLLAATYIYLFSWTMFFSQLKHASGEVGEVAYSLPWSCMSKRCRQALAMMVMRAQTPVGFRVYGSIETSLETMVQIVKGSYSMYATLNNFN
T3 sequence (A0A2H4NT96 1-482 partner): T1 sequence (A0A2H4NT96 1-482 partner)
As to the kind of experiment: Fluorescent calcium assay, HEK293 cells expressing EsemOrco and EsemOR1. In kind it is cell-based. An outline of the steps: as §1

pEC50: −log10 of the molar value. Entries after “also recorded” stand apart in the source; their conditions may differ.

Broadly, the pEC50 is −log10 of the EC50, conventionally taken in molar units.

`CCCCCCCCC(C)O` (stereo not shown) [2-Decanol]: the “Response of EsemOR3-expressing cells in screening” value on EsemOR3 (induced cells) is on record as “responded to a lesser extent”.
Consider `CCCCCCC(C)O` (stereo not shown) [2-Octanol], for which, at EsemOR5 (induced cells), the “Response of EsemOR5-expressing cells in screening” value is listed as “responded”. Besides, on EsemOR3 (induced cells), the “Response of EsemOR3-expressing cells in screening” value is “responded to a lesser extent”.
Regarding `CCCCCCC(C)=O` [2-Octanone], at EsemOR5 (induced cells), the “Response of EsemOR5-expressing cells in screening” value is listed as “responded”. The “Response of EsemOR3-expressing cells in screening” value on EsemOR3 (induced cells) is on record as “responded to a lesser extent”.
With `CCCCCC(O)CC` (stereo not shown) [3-Octanol], the “Response of EsemOR3-expressing cells in screening” value on EsemOR3 (induced cells) is “responded to a lesser extent”.
On to `CC/C=C\CCC[C@@H](C)O` [(2R, 6Z)-6-nonen-2-ol, (2R,6Z)-6-Nonen-2-ol], for which the “Response of EsemOR5-expressing cells in screening” value at EsemOR5 (induced cells) is listed as “Weaker responses”. For the same molecule, the “Attraction of E. semipurpurella” value in the experiment on E. semipurpurella males is listed as “attractive to males”. Besides, at EsemOR3 (induced cells), the “Response of EsemOR3-expressing cells in screening” value was “less so”.
Take `CC/C=C\CCC[C@H](C)O` [(2S,6Z)-6-Nonen-2-ol]: the “Response of EsemOR5-expressing cells in screening” value on EsemOR5 (induced cells, listed as (2 S, 6Z)-6-nonen-2-ol) is “activated the OR”. In the experiment on E. semipurpurella males, the “Attraction of E. semipurpurella” value is reported as “attractive to males”. Further, the pEC50 at EsemOR3 is 6.25. In addition, the “Response of EsemOR3-expressing cells in screening” value at EsemOR3 (induced cells) is listed as “responded most strongly”.
Regarding `CCC/C=C/COC(C)=O` [(E)-2-Hexenyl acetate], the “Response of EsemOR5-expressing cells in screening” value on EsemOR5 (induced cells) was “responded”.
In the case of `CC(C)=CCC[C@@H](C)O` [(R)-6-methyl-5-hepten-2-ol, (R)-6-Methyl-5-hepten-2-ol], the “Response of EsemOR3-expressing cells in screening” value at EsemOR3 (induced cells) is reported as “responded to a lesser extent”.
As to `CCCCC[C@H](C)O` [(S)-Heptan-2-ol], the “Response of EsemOR3-expressing cells in screening” value on EsemOR3 (induced cells) is on record as “less so; also recorded: responded to some extent”.
Turning to `CCCCCCC[C@H](C)O` [(S)-Nonan-2-ol], the “Response of EsemOR5-expressing cells in screening” value at EsemOR5 (induced cells) is “Weaker responses”. Besides, at EsemOR3 (induced cells), the “Response of EsemOR3-expressing cells in screening” value was “less so”.
Turning to `CC/C=C\CCOC(C)=O` [(Z)-3-Hexenyl acetate], the “Response of EsemOR5-expressing cells in screening” value on EsemOR5 (induced cells) was “responded”. Moreover, the “Response of EsemOR3-expressing cells in screening” value at EsemOR3 (induced cells) was “responded to a lesser extent”.
Take `CC/C=C\CCCC(C)=O` [(Z)-6-Nonen-2-one]: the negative-log EC50 (pEC50) at EsemOR5 was 6.37. Besides, the “Response of EsemOR5-expressing cells in screening” value at EsemOR5 (induced cells) is recorded as “responded most strongly”. Moreover, in the experiment on E. semipurpurella males (E. semipurpurella), the “Effect on male sex pheromone attraction” value is “antagonize male sex pheromone attraction”. On EsemOR3 (induced cells), the “Response of EsemOR3-expressing cells in screening” value was “less so; also recorded: responded to some extent”. The “Behavioural effect in E. sangii” value in the experiment on E. sangii was “antagonist”.
For the molecule `CCCCCCOC(C)=O` [Hexyl acetate], the “Response of EsemOR5-expressing cells in screening” value on EsemOR5 (induced cells) is on record as “responded”.
For the molecule `CCCCCCCC(C)=O` [Nonan-2-one], the “Response of EsemOR5-expressing cells in screening” value at EsemOR5 (induced cells) is recorded as “Weaker responses”. In the experiment on E. semipurpurella males (E. semipurpurella, low concentration, ref Larsson etal. (2002)), the “Effect on pheromone attraction” value was “increases pheromone attraction”. In the experiment with E. semipurpurella males (E. semipurpurella), the “Effect on male sex pheromone attraction” value was “antagonize male sex pheromone attraction”. The “Response of EsemOR3-expressing cells in screening” value on EsemOR3 (induced cells) was “less so; also recorded: more weakly”.
On to `CCc1ccc(NC(=O)CSc2nnc(-c3cccnc3)n2CC)cc1` [VUAA1], for which the “Response to Orco agonist (positive control)” value at EsemOR5 (EsemOrco + EsemOR5 cell line, 50 μM, induced cells) is “elicited responses in induced cells”; on EsemOR3 (EsemOrco + EsemOR3 cell line, 50 μM, induced cells), “elicited responses in induced cells”; in the experiment with EsemOR6, “elicited responses in induced cells”; with EsemOR4, “elicited responses in induced cells”; on EsemOR1 (EsemOrco + EsemOR1 cell line, 50 μM, induced cells), “elicited responses in induced cells”.
As to `C=C1CC/C=C(\C)CC[C@@H]2[C@@H]1CC2(C)C` [β-caryophyllene, β-Caryophyllene], the pEC50 on EsemOR1 is 5.61. Also, the “Response of EsemOR1-expressing cells in screening” value at EsemOR1 (induced cells, compounds screened at 30 µM) is “responded”.
